Data reported in ChEMBL document CHEMBL1125169, “Trifluoromethylacetylenic alcohols as affinity labels: inactivation of estradiol dehydrogenase by a trifluoromethylacetylenic secostradiol” (J Med Chem, 1990).
One block for each molecule: values may come before it.

Assays:
[1] = molecular target: T1, 17-beta-hydroxysteroid dehydrogenase type 1 (Homo sapiens) (UniProt P14061); assay: Tested by protection experiments to demonstrate the inactivation of estradiol dehydrogenase and the kinetic parameter Kapp was reported at a concentration of 20 uM
T1 sequence (whole entry): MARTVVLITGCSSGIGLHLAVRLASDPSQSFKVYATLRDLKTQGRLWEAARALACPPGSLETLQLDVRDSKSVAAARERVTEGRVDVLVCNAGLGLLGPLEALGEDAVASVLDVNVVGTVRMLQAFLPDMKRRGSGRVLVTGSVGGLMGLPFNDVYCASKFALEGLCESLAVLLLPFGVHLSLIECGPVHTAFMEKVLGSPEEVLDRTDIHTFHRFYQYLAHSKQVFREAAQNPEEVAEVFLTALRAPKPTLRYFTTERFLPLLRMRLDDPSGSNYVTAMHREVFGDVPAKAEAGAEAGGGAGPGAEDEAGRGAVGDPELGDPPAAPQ
How it was run: (§1)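 Inactivation of estradiol dehydrogenase with inhibitor at 20 μM, either alone or with a protecting ligand: 17β-estradiol or 17α-estradiol at 32 μM, or cofactors at 150 μM. Apparent inactivation rate constant (kapp, min⁻¹) was taken from least-squares fits of the time courses (r ≥ 0.992).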

[2] = The limiting half life time was reported
How it was run: (§2)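 Time-dependent inactivation of estradiol dehydrogenase was run at several inhibitor concentrations without NAD⁺, in 1 M carbonate buffer (pH 9.2) with glycerol omitted. Points are the mean of three experiments (two at 80 μM). Pseudo-first-order inactivation kinetics gave Ki and limiting t1/2.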

[3] = molecular target: T1, 17-beta-hydroxysteroid dehydrogenase type 1 (Homo sapiens); assay: Tested by protection experiments to demonstrate the inactivation of estradiol dehydrogenase and the kinetic parameter Kapp was reported at a concentration of 150 uM; how it was run: as §1
[4] = molecular target: T2, 17-beta-hydroxysteroid dehydrogenase type 1 (Homo sapiens, UniProt P14061); assay: Tested for time-dependent inactivation of the enzyme that followed pseudo- first- order kinetics in the absence of NAD+ and the Ki values were reported; how it was run: as §2
T2 sequence (P14061 whole entry): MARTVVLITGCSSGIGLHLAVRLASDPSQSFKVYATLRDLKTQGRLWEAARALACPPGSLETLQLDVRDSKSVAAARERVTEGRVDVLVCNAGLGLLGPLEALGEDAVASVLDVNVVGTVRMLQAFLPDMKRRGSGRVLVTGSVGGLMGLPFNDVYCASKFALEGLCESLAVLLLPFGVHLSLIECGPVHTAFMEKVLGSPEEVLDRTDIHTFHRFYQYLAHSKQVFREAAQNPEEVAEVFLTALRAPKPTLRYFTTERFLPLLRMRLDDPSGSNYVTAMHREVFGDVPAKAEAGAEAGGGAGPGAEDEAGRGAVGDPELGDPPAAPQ

[5] = molecular target: T2, 17-beta-hydroxysteroid dehydrogenase type 1; assay: Tested by protection experiments to demonstrate the inactivation of estradiol dehydrogenase and the kinetic parameter Ki app was reported at a concentration of 20 uM; details: read-out: Ki app; how it was run: as §1
[6] = substrate: C#CC(O)[C@@]1(C)CCC2c3ccc(O)cc3CCC2C1

Molecule: C[C@]12CC[C@@H]3c4ccc(O)cc4CC[C@H]3[C@@H]1CC[C@@H]2O.NC(=O)C1=CN([C@@H]2O[C@H](COP(=O)(O)OP(=O)(O)OC[C@H]3O[C@@H](n4cnc5c(N)ncnc54)[C@H](O)[C@@H]3O)[C@@H](O)[C@H]2O)C=CC1
- K app [1]: 0.013 min⁻¹

Molecule: C[C@]12CC[C@@H]3c4ccc(O)cc4CC[C@H]3[C@@H]1CC[C@@H]2O
- K app [1]: 0.013 min⁻¹

Molecule: C[C@@]1(C(O)C#CC(F)(F)F)CCC2c3ccc(O)cc3CCC2C1 (single isomer, unassigned)
- half-life [2]: 8 min
- K app [3]: 0.011 min⁻¹
- Ki [4]: 65 µM
- K app [1]: 0.021 min⁻¹

Molecule: C[C@]12CC[C@@H]3c4ccc(O)cc4CC[C@H]3[C@@H]1CC[C@H]2O
- K app [1]: 0.01 min⁻¹

B1: 17-beta-hydroxysteroid dehydrogenase type 1 (Homo sapiens), P14061 (protein)
chain: MARTVVLITGCSSGIGLHLAVRLASDPSQSFKVYATLRDLKTQGRLWEAARALACPPGSLETLQLDVRDSKSVAAARERVTEGRVDVLVCNAGLGLLGPLEALGEDAVASVLDVNVVGTVRMLQAFLPDMKRRGSGRVLVTGSVGGLMGLPFNDVYCASKFALEGLCESLAVLLLPFGVHLSLIECGPVHTAFMEKVLGSPEEVLDRTDIHTFHRFYQYLAHSKQVFREAAQNPEEVAEVFLTALRAPKPTLRYFTTERFLPLLRMRLDDPSGSNYVTAMHREVFGDVPAKAEAGAEAGGGAGPGAEDEAGRGAVGDPELGDPPAAPQ
- Km [6]: 79 µM

More lines, now with the values ahead:

- K app [1]: 0.013 min⁻¹
Molecule: NC(=O)c1ccc[n+]([C@@H]2O[C@H](COP(=O)([O-])OP(=O)(O)OC[C@H]3O[C@@H](n4cnc5c(N)ncnc54)[C@H](O)[C@@H]3O)[C@@H](O)[C@H]2O)c1

- half-life [2]: 7 min
- K app [3]: 0.014 min⁻¹
- Ki [4]: 59 µM
- K app [1]: 0.026 min⁻¹
Molecule: C[C@]1(C(O)C#CC(F)(F)F)CCC2c3ccc(O)cc3CCC2C1 (stereo not given in full)

- K app [1]: 0.025 min⁻¹
Molecule: NC(=O)C1=CN(C2OC(COP(=O)(O)OP(=O)(O)OC[C@H]3O[C@@H](n4cnc5c(N)ncnc54)[C@H](O)[C@@H]3O)[C@H](O)[C@@H]2O)C=CC1 (stereo not given in full)

- Ki [5]: 2.8 µM
Molecule: C#CC(=O)[C@@]1(C)CCC2c3ccc(O)cc3CCC2C1 (stereo not given in full)
